# Data as given in ChEMBL document CHEMBL1240350, “In vitro activity of CEM-101 against Streptococcus pneumoniae and Streptococcus pyogenes with defined macrolide resistance mechanisms” (Antimicrob Agents Chemother, 2010).
# Experiments:
# Assay type in all cases: functional
# [1] = tested on: Streptococcus pneumoniae; assay: Antibacterial activity against penicillin-susceptible Streptococcus pneumoniae after overnight incubation by agar dilution method
# Summary of the method: (§1)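 Agar dilution on Mueller-Hinton agar supplemented with 5% sheep blood. Inoculum 10^4 CFU/spot, incubated overnight at 35°C in ambient air. Test strains were clinical pneumococcal isolates. S. pneumoniae ATCC 49619 was included as the quality control strain in each run. MIC range, MIC50 and MIC90 were reported for each susceptibility category.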
# [2] = tested on: Streptococcus pneumoniae; assay: Antibacterial activity against Streptococcus pneumoniae harboring erm(B) gene after overnight incubation by agar dilution method
# Summary of the method: (§2)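 Clinical isolates collected 1998–2008, with macrolide-resistance genes confirmed by PCR. MICs by agar dilution on Mueller-Hinton agar with 5% sheep blood. Inoculum 10^4 CFU/spot, incubated overnight at 35°C in ambient air. S. pneumoniae ATCC 49619 was the quality-control strain in every run.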
# [3] = tested on: Streptococcus pneumoniae; assay: Antibacterial activity against Streptococcus pneumoniae harboring erm(A) gene after overnight incubation by agar dilution method; summary of the method: as §2
# [4] = tested on: Streptococcus pneumoniae; assay: Antibacterial activity against Streptococcus pneumoniae harboring mutation in 23S rRNA after overnight incubation by agar dilution method; summary of the method: as §2
# [5] = tested on: Streptococcus pneumoniae; assay: Antibacterial activity against quinolone-resistant Streptococcus pneumoniae after overnight incubation by agar dilution method; summary of the method: as §1
# [6] = tested on: Streptococcus pneumoniae; assay: Antibacterial activity against macrolide-resistant Streptococcus pneumoniae harboring erm(B) gene after overnight incubation by agar dilution method
# Summary of the method: (§3)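 Agar dilution MICs on Mueller-Hinton agar with 5% sheep blood. Inoculum 10^4 CFU/spot, incubated overnight at 35°C in ambient air. Clinical S. pneumoniae or group A streptococcal isolates; resistance genotypes (erm(B), erm(A), mef(A)/mef(E)) were assigned by PCR. S. pneumoniae ATCC 49619 served as QC strain in each run. Range, MIC50 and MIC90 reported per phenotype group.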
# [7] = tested on: Streptococcus pneumoniae; assay: Antibacterial activity against macrolide-resistant Streptococcus pneumoniae harboring mef(A) gene after overnight incubation by agar dilution method; summary of the method: as §3
# [8] = tested on: Streptococcus pyogenes; assay: Antibacterial activity against macrolide-susceptible Streptococcus pyogenes after overnight incubation by agar dilution method
# Summary of the method: (§4)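 Agar dilution on Mueller-Hinton agar supplemented with 5% sheep blood, inoculum 10^4 CFU/spot, read after overnight incubation at 35°C in ambient air. Clinical isolates with defined genotypes; S. pneumoniae ATCC 49619 quality control strain included in each run. MIC50/MIC90 are MICs inhibiting 50% and 90% of isolates.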
# [9] = tested on: Streptococcus pyogenes; assay: Antibacterial activity against Streptococcus pyogenes harboring erm(B) gene after overnight incubation by agar dilution method; summary of the method: as §2
# [10] = tested on: Streptococcus pyogenes; assay: Antibacterial activity against Streptococcus pyogenes harboring erm(A) gene after overnight incubation by agar dilution method; summary of the method: as §2
# [11] = tested on: Streptococcus pyogenes; assay: Antibacterial activity against Streptococcus pyogenes harboring mutation in L4 ribosomal protein after overnight incubation by agar dilution method; summary of the method: as §2
# [12] = tested on: Streptococcus pyogenes; assay: Antibacterial activity against macrolide-resistant Streptococcus pyogenes harboring erm(B) gene after overnight incubation by agar dilution method; summary of the method: as §3
# [13] = tested on: Streptococcus pyogenes; assay: Antibacterial activity against macrolide-resistant Streptococcus pyogenes harboring erm(A) gene after overnight incubation by agar dilution method; summary of the method: as §3
# [14] = tested on: Streptococcus pneumoniae; assay: Antibacterial activity against penicillin-intermediate Streptococcus pneumoniae after overnight incubation by agar dilution method; summary of the method: as §4
# [15] = tested on: Streptococcus pneumoniae; assay: Antibacterial activity against penicillin-resistant Streptococcus pneumoniae after overnight incubation by agar dilution method; summary of the method: as §1
# [16] = tested on: Streptococcus pneumoniae; assay: Antibacterial activity against macrolide-susceptible Streptococcus pneumoniae after overnight incubation by agar dilution method; summary of the method: as §3
# [17] = tested on: Streptococcus pneumoniae; assay: Antibacterial activity against Streptococcus pneumoniae harboring mef(A) gene after overnight incubation by agar dilution method; summary of the method: as §2
# [18] = tested on: Streptococcus pneumoniae; assay: Antibacterial activity against Streptococcus pneumoniae harboring erm(B) and mef(A) gene after overnight incubation by agar dilution method; summary of the method: as §2
# [19] = tested on: Streptococcus pneumoniae; assay: Antibacterial activity against Streptococcus pneumoniae harboring mutation in L4 ribosomal protein after overnight incubation by agar dilution method; summary of the method: as §2
# [20] = tested on: Streptococcus pneumoniae; assay: Antibacterial activity against quinolone-susceptible Streptococcus pneumoniae after overnight incubation by agar dilution method; summary of the method: as §1
# [21] = tested on: Streptococcus pneumoniae; assay: Antibacterial activity against macrolide-resistant Streptococcus pneumoniae harboring erm(B) and mef(A) gene after overnight incubation by agar dilution method; summary of the method: as §3
# [22] = tested on: Streptococcus pneumoniae; assay: Antibacterial activity against macrolide-resistant Streptococcus pneumoniae harboring mutation in L4 ribosomal protein after overnight incubation by agar dilution method; summary of the method: as §3
# [23] = tested on: Streptococcus pyogenes; assay: Antibacterial activity against Streptococcus pyogenes harboring mef(A) gene after overnight incubation by agar dilution method; summary of the method: as §2
# [24] = tested on: Streptococcus pyogenes; assay: Antibacterial activity against macrolide-resistant Streptococcus pyogenes harboring mef(A) gene after overnight incubation by agar dilution method; summary of the method: as §3
smiles,measurement,setting,value
COc1c(N2C[C@@H]3CCCN[C@@H]3C2)c(F)cc2c(=O)c(C(=O)O)cn(C3CC3)c12 [MOXIFLOXACIN],MIC50,[1],0.5 µg/mL
same,MIC90,[1],4 µg/mL
same,MIC50,[2],0.25 µg/mL
same,MIC90,[2],0.5 µg/mL
same,MIC,[3],0.25 µg/mL
same,MIC,[4],0.25 µg/mL
same,MIC50,[5],4 µg/mL
same,MIC90,[5],4 µg/mL
same,MIC50,[6],0.25 µg/mL
same,MIC90,[6],0.5 µg/mL
same,MIC50,[7],0.25 µg/mL
same,MIC90,[7],0.5 µg/mL
same,MIC50,[8],0.25 µg/mL
same,MIC90,[8],0.25 µg/mL
same,MIC50,[9],0.25 µg/mL
same,MIC90,[9],0.25 µg/mL
same,MIC50,[10],0.25 µg/mL
same,MIC90,[10],0.25 µg/mL
same,MIC,[11],0.25 µg/mL
same,MIC50,[12],0.25 µg/mL
same,MIC90,[12],0.25 µg/mL
same,MIC50,[13],0.25 µg/mL
same,MIC90,[13],0.25 µg/mL
CC1(C)S[C@@H]2[C@H](NC(=O)Cc3ccccc3)C(=O)N2[C@H]1C(=O)O [PENICILLIN G],MIC50,[1],0.03 µg/mL
same,MIC90,[1],0.06 µg/mL
same,MIC50,[14],0.5 µg/mL
same,MIC90,[14],1 µg/mL
same,MIC50,[15],4 µg/mL
same,MIC90,[15],8 µg/mL
same,MIC50,[16],1 µg/mL
same,MIC90,[16],2 µg/mL
same,MIC50,[2],1 µg/mL
same,MIC90,[2],4 µg/mL
same,MIC50,[17],0.125 µg/mL
same,MIC90,[17],4 µg/mL
same,MIC,[3],0.03 µg/mL
same,MIC50,[18],2 µg/mL
same,MIC90,[18],4 µg/mL
same,MIC50,[19],4 µg/mL
same,MIC90,[19],16 µg/mL
same,MIC,[4],0.015 µg/mL
same,MIC50,[20],1 µg/mL
same,MIC90,[20],4 µg/mL
same,MIC50,[5],0.25 µg/mL
same,MIC90,[5],4 µg/mL
same,MIC50,[6],1 µg/mL
same,MIC90,[6],4 µg/mL
same,MIC50,[7],0.125 µg/mL
same,MIC90,[7],4 µg/mL
same,MIC50,[21],2 µg/mL
same,MIC90,[21],4 µg/mL
same,MIC50,[22],4 µg/mL
same,MIC90,[22],16 µg/mL
same,MIC50,[8],0.015 µg/mL
same,MIC90,[8],0.015 µg/mL
same,MIC50,[9],0.015 µg/mL
same,MIC90,[9],0.015 µg/mL
same,MIC50,[23],0.015 µg/mL
same,MIC90,[23],0.03 µg/mL
same,MIC50,[10],0.015 µg/mL
same,MIC90,[10],0.015 µg/mL
same,MIC,[11],0.015 µg/mL
same,MIC50,[12],0.015 µg/mL
same,MIC90,[12],0.015 µg/mL
same,MIC50,[24],0.015 µg/mL
same,MIC90,[24],0.03 µg/mL
same,MIC50,[13],0.015 µg/mL
same,MIC90,[13],0.015 µg/mL
